# Test system: U2OS
# Assay: Multiplex assay against U2OS
# Type: toxicity, cell-based
# Conditions: human
# Outline: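 Live cells were stained at seeding with Hoechst33342, BioTracker Green Microtubule Cytoskeleton Dye, MitoTracker Red and Annexin V Alexa Fluor 680, then imaged on a CQ1 microscope at 37°C and 5% CO2 after compound addition. CellPathfinder machine-learning gating split cells into Hoechst high-intensity objects or normal cells. Normal cells were split into healthy, pyknosed or fragmented nuclei, and pyknosed cells into mitotic or apoptotic. Tubulin, mitochondrial-mass and membrane-permeability phenotypes are per cents of healthy-nucleus cells.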
# [1] = 12 h, 1 µM, compound concentration 1 uM, replicate 1
# [2] = 12 h, 1 µM, compound concentration 1 uM, replicate 2
# [3] = 12 h, 10 µM, compound concentration 10 uM, replicate 1
# [4] = 12 h, 10 µM, compound concentration 10 uM, replicate 2
# [5] = 24 h, 1 µM, compound concentration 1 uM, replicate 1
# [6] = 24 h, 1 µM, compound concentration 1 uM, replicate 2
# [7] = 24 h, 10 µM, compound concentration 10 uM, replicate 1
# [8] = 24 h, 10 µM, compound concentration 10 uM, replicate 2
# [9] = 48 h, 1 µM, compound concentration 1 uM, replicate 1
# [10] = 48 h, 1 µM, compound concentration 1 uM, replicate 2
# [11] = 48 h, 10 µM, compound concentration 10 uM, replicate 1
# [12] = 48 h, 10 µM, compound concentration 10 uM, replicate 2
smiles,measurement,setting,value
COCCCN1CCC(NC(=O)c2cc(Cl)c(N)c3c2OCC3)CC1 [PRUCALOPRIDE],Population Apoptotic (%),[1],84%
same,Population Fragmented Nuclei (%),[1],30%
same,Population Healthy Nuclei (%),[1],63%
same,Population Hoechst High Intensity Objects (%),[1],1%
same,Population Membrane Permeable-Phenotype (%),[1],7%
same,Population Mitochondria Different-Phenotype (%),[1],3%
same,Population Mitotic Cells (%),[1],15%
same,Population Normal (%),[1],98%
same,Population Pyknosed Nuclei (%),[1],6%
same,Population Tubulin-Different-Phenotype (%),[1],4%
same,Total Cell Count,[1],207
same,Population Apoptotic (%),[2],87%
same,Population Fragmented Nuclei (%),[2],21%
same,Population Healthy Nuclei (%),[2],71%
same,Population Hoechst High Intensity Objects (%),[2],0%
same,Population Membrane Permeable-Phenotype (%),[2],12%
same,Population Mitochondria Different-Phenotype (%),[2],7%
same,Population Mitotic Cells (%),[2],12%
same,Population Normal (%),[2],99%
same,Population Pyknosed Nuclei (%),[2],7%
same,Population Tubulin-Different-Phenotype (%),[2],8%
same,Total Cell Count,[2],110
same,Population Apoptotic (%),[3],68%
same,Population Fragmented Nuclei (%),[3],22%
same,Population Healthy Nuclei (%),[3],63%
same,Population Hoechst High Intensity Objects (%),[3],3%
same,Population Membrane Permeable-Phenotype (%),[3],4%
same,Population Mitochondria Different-Phenotype (%),[3],0%
same,Population Mitotic Cells (%),[3],31%
same,Population Normal (%),[3],96%
same,Population Pyknosed Nuclei (%),[3],13%
same,Population Tubulin-Different-Phenotype (%),[3],2%
same,Total Cell Count,[3],238
same,Population Apoptotic (%),[4],47%
same,Population Fragmented Nuclei (%),[4],13%
same,Population Healthy Nuclei (%),[4],73%
same,Population Hoechst High Intensity Objects (%),[4],2%
same,Population Membrane Permeable-Phenotype (%),[4],1%
same,Population Mitochondria Different-Phenotype (%),[4],1%
same,Population Mitotic Cells (%),[4],52%
same,Population Normal (%),[4],97%
same,Population Pyknosed Nuclei (%),[4],12%
same,Population Tubulin-Different-Phenotype (%),[4],1%
same,Total Cell Count,[4],140
same,Population Apoptotic (%),[5],80%
same,Population Fragmented Nuclei (%),[5],26%
same,Population Healthy Nuclei (%),[5],65%
same,Population Hoechst High Intensity Objects (%),[5],2%
same,Population Membrane Permeable-Phenotype (%),[5],5%
same,Population Mitochondria Different-Phenotype (%),[5],3%
same,Population Mitotic Cells (%),[5],20%
same,Population Normal (%),[5],97%
same,Population Pyknosed Nuclei (%),[5],8%
same,Population Tubulin-Different-Phenotype (%),[5],5%
same,Total Cell Count,[5],247
same,Population Fragmented Nuclei (%),[6],23%
same,Population Healthy Nuclei (%),[6],69%
same,Population Hoechst High Intensity Objects (%),[6],1%
same,Population Membrane Permeable-Phenotype (%),[6],8%
same,Population Mitochondria Different-Phenotype (%),[6],4%
same,Population Normal (%),[6],98%
same,Population Pyknosed Nuclei (%),[6],7%
same,Population Tubulin-Different-Phenotype (%),[6],7%
same,Total Cell Count,[6],132
same,Population Apoptotic (%),[7],87%
same,Population Fragmented Nuclei (%),[7],23%
same,Population Healthy Nuclei (%),[7],64%
same,Population Hoechst High Intensity Objects (%),[7],4%
same,Population Membrane Permeable-Phenotype (%),[7],5%
same,Population Mitochondria Different-Phenotype (%),[7],2%
same,Population Mitotic Cells (%),[7],12%
same,Population Normal (%),[7],95%
same,Population Pyknosed Nuclei (%),[7],12%
same,Population Tubulin-Different-Phenotype (%),[7],4%
same,Total Cell Count,[7],280
same,Population Apoptotic (%),[8],77%
same,Population Fragmented Nuclei (%),[8],12%
same,Population Healthy Nuclei (%),[8],76%
same,Population Hoechst High Intensity Objects (%),[8],1%
same,Population Membrane Permeable-Phenotype (%),[8],3%
same,Population Mitotic Cells (%),[8],22%
same,Population Normal (%),[8],98%
same,Population Pyknosed Nuclei (%),[8],11%
same,Population Tubulin-Different-Phenotype (%),[8],3%
same,Total Cell Count,[8],161
same,Population Apoptotic (%),[9],85%
same,Population Fragmented Nuclei (%),[9],20%
same,Population Healthy Nuclei (%),[9],73%
same,Population Hoechst High Intensity Objects (%),[9],3%
same,Population Membrane Permeable-Phenotype (%),[9],3%
same,Population Mitochondria Different-Phenotype (%),[9],1%
same,Population Mitotic Cells (%),[9],14%
same,Population Normal (%),[9],96%
same,Population Pyknosed Nuclei (%),[9],6%
same,Population Tubulin-Different-Phenotype (%),[9],3%
same,Total Cell Count,[9],352
same,Population Apoptotic (%),[10],86%
same,Population Healthy Nuclei (%),[10],67%
same,Population Hoechst High Intensity Objects (%),[10],2%
same,Population Membrane Permeable-Phenotype (%),[10],11%
same,Population Mitochondria Different-Phenotype (%),[10],6%
same,Population Mitotic Cells (%),[10],13%
same,Population Normal (%),[10],97%
same,Population Pyknosed Nuclei (%),[10],11%
same,Population Tubulin-Different-Phenotype (%),[10],9%
same,Total Cell Count,[10],199
same,Population Apoptotic (%),[11],88%
same,Population Fragmented Nuclei (%),[11],17%
same,Population Healthy Nuclei (%),[11],69%
same,Population Hoechst High Intensity Objects (%),[11],1%
same,Population Membrane Permeable-Phenotype (%),[11],5%
same,Population Mitochondria Different-Phenotype (%),[11],2%
same,Population Mitotic Cells (%),[11],11%
same,Population Normal (%),[11],98%
same,Population Pyknosed Nuclei (%),[11],12%
same,Population Tubulin-Different-Phenotype (%),[11],2%
same,Total Cell Count,[11],347
same,Population Apoptotic (%),[12],90%
same,Population Fragmented Nuclei (%),[12],11%
same,Population Healthy Nuclei (%),[12],79%
same,Population Membrane Permeable-Phenotype (%),[12],3%
same,Population Mitochondria Different-Phenotype (%),[12],3%
same,Population Mitotic Cells (%),[12],9%
same,Population Pyknosed Nuclei (%),[12],9%
same,Population Tubulin-Different-Phenotype (%),[12],1%
same,Total Cell Count,[12],245

# — ChEMBL document CHEMBL5058577, “EUbOPEN Chemogenomics Library 2 (Multiplex)” (2022)
